Published values pooled from the literature.
Each line is one published result; the experiments were not run side by side.
MMP14: Matrix metalloproteinase-14 (MMP14, Homo sapiens, UniProt P50281)
PDE11A: Dual 3',5'-cyclic-AMP and -GMP phosphodiesterase 11A (PDE11A, Homo sapiens, UniProt Q9HCR9)
Kir1 channel protein: Kir1 channel protein (Aedes aegypti, UniProt L0EQS9)

SMILES	target	assay	conditions	IC50 [nM]
Cn1nc(C(=O)NCc2ccc(C(=O)O)cc2)cc1-c1ccc2[nH]c(-c3ccncc3)cc2c1	MMP14	enzyme activity, inhibitor	–	> 20000
COc1cc(C[C@H]2C(=O)OC[C@@H]2Cc2ccc(OC)c(OC)c2)ccc1O	PDE11A	enzyme activity, inhibitor	–	> 20000
C=CC(=O)Nc1cc(Nc2nccc(Nc3cc(Cl)c(F)cc3C(C)(C)O)n2)c(OC)cc1N1CC[C@@H](N(C)C)C1	Receptor tyrosine-protein kinase erbB-4 (ERBB4, Homo sapiens, UniProt Q15303)	enzyme activity, inhibitor	with preincubation	704
COc1ccc(F)cc1C(=O)NCc1ccc(-c2nn([C@@H](C)C(F)(F)F)c(N)c2C(N)=O)cc1	Tyrosine-protein kinase BTK (BTK, Homo sapiens, UniProt Q06187, C481R)	phosphorylation in cells, inhibitor	–	12.6
O=[N+]([O-])c1ccc(N2CCN(S(=O)(=O)c3ccc(Cl)cc3)CC2)cc1NCc1cccnc1	Kir1 channel protein	ion flux, inhibitor	–	1470
Cc1noc(-c2cc3cc(-c4nc(C(=O)NCc5ccccc5)[nH]c4C)ccc3[nH]2)n1	MMP14	enzyme activity, inhibitor	–	> 20000
Cc1cc(Cc2cc(C)cc(C(C)(C)C)c2O)c(O)c(C(C)(C)C)c1	Sarcoplasmic/endoplasmic reticulum calcium ATPase 1 (ATP2A1, Oryctolagus cuniculus, UniProt P04191)	ATPase activity, inhibitor, absorbance	pH 7.3	3600
CC/C(=N\NC(=O)C(C)Nc1ccccc1)c1ccc(O)c(C)c1O (stereo not drawn)	Ribosomal protein S6 kinase alpha-5 (RPS6KA5, Homo sapiens, UniProt O75582)	enzyme activity, inhibitor	–	13.2
Cc1noc(-c2cc3cc(-c4nc(C(=O)NCc5cccnc5)[nH]c4C)ccc3[nH]2)n1	MMP14	enzyme activity, inhibitor	–	> 20000
O=S(=O)(c1ccc(Cl)cc1)N1CCN(c2ccnc(NCc3ccncc3)c2)CC1	Kir1 channel protein	ion flux, inhibitor	–	4000 to 9000
O=c1c(O)c(-c2ccc(O)c(O)c2)oc2cc(O)cc(O)c12	Cytochrome P450 2E1 (CYP2E1, Homo sapiens, UniProt P05181)	enzyme activity, inhibitor, HPLC	–	104000
COc1ccc2c(Oc3ccc4c(C(=O)Nc5ccccc5N)cccc4c3)ccnc2c1	RAC-beta serine/threonine-protein kinase (AKT2, Homo sapiens, UniProt P31751)	enzyme activity, inhibitor	–	> 500
N#Cc1ccc(N2CCN(S(=O)(=O)c3ccc(Cl)cc3)CC2)cc1NCc1ccncc1	Kir1 channel protein	ion flux, inhibitor	–	738
CN1CCN(c2ccc(Nc3ncc4cc(C#N)c(=O)n(C5CCCC5)c4n3)cc2)CC1	Calcium/calmodulin-dependent protein kinase type 1 (CAMK1, Homo sapiens, UniProt Q14012)	enzyme activity, inhibitor	–	> 10000
O=[N+]([O-])c1ccc(N2CCN(S(=O)(=O)c3ccc(F)cc3)CC2)cc1NCc1cccnc1	Kir1 channel protein	ion flux, inhibitor	–	470
CSc1ccc(/C=C2/C(C)=C(CC(=O)O)c3cc(F)ccc32)cc1	PDE11A	enzyme activity, inhibitor	–	> 100000
O=C(Nc1c[nH]nc1C(=O)NC1CCNCC1)c1cc(F)cc(F)c1	Cyclin-dependent kinase 17 (CDK17, Homo sapiens, UniProt Q00537)	target engagement in cells, BRET	–	1900
O=S(=O)(c1ccc(F)cc1)N1CCN(c2ccnc(NCc3ccncc3)c2)CC1	Kir1 channel protein	ion flux, inhibitor	–	4000 to 9000
